Active and inactive are the calls of the source. The calls are words filed in the database; no cut-off is given here. Where only a bound is given, the exact number is not on record here.

Series [1] addresses T1, Platelet-derived growth factor receptor alpha (Homo sapiens, UniProt P16234). The conditions noted are these: 1 uM.
Series [2] deals with T1, Platelet-derived growth factor receptor alpha. The settings on record: NCI-H1703, 1 uM.
Series [3] can be described thus: AUC (0 to infinity) in Sprague-Dawley rat at 1 mg/kg, iv. Format: ADME, organism-based. Also noted: dose 1 mg/kg, time infinity, route intravenous. The settings on record: in vivo. The method, boiled down:
(§1)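 Male Sprague-Dawley rats (6–8 weeks) fasted overnight, dosed IV or orally; compound dissolved in 5% DMSO/40% PEG400/55% saline (dosing solution 1 mg/mL). Blood (~0.2 mL) from jugular vein into heparin; IV sampling 1 min–8 h, oral 5 min–24 h. Plasma separated by centrifugation at 2–8 °C, stored at −80 °C until analysis.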

The subject of series [4] is EOL1. Nature of the series: Antitumor activity against human EOL-1 cells xenografted in nu/nu mouse assessed as tumor growth inhibition at 100 mg/kg/day, ip. The settings on record: read-out: TGI. It is filed as functional. The gist of the method:
(§2)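 Female nu/nu mice (6 weeks) given subcutaneous right-flank injection of 5 million EOL-1 cells in PBS/Matrigel 1:1. At 200–400 mm3 tumors, randomized to groups of 6 and dosed daily i.p. for 14 days at 25, 50 or 100 mg/kg/d in 0.5% methylcellulose/0.4% Tween80. Tumor volume = W²×L/2, measured daily.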

Series [5] has as its target T1, Platelet-derived growth factor receptor alpha. The settings on record: 100 nM.
Series [6] in a line: Tmax in Sprague-Dawley rat at 1 mg/kg, iv. Format: ADME, organism-based. The conditions noted are these: in vivo. The gist of the method:
(§3)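 Male Sprague-Dawley rats, 6–8 weeks old and fasted overnight, dosed IV at 1 mg/kg or PO at 10 mg/kg. Formulation was 5% DMSO/40% PEG400/55% saline (1 mg/mL). Jugular blood collected on heparin from 1 min to 8 h (IV) or 5 min to 24 h (PO). Plasma separated by centrifugation at 2–8 °C and stored at −80 °C.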

In another series the test system is Mus musculus. Nature of the series: Toxicity in nu/nu mouse xenografted with human EOL-1 cells assessed as change in body weight at 25 to 100 mg/kg/day, ip. The settings on record: in vivo. Format: organism-based. The method, boiled down: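 Female nu/nu mice, 6 weeks old, implanted subcutaneously in the right flank with 5 million EOL-1 cells in PBS/Matrigel 1:1. At tumour size 200–400 mm³, mice randomised into groups of 6 and given daily IP doses of 25, 50 or 100 mg/kg in 0.5% methylcellulose/0.4% Tween80, or vehicle, for 14 days. Body weight measured daily and normalised to initial weight; mean ± SEM.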

A short description of series [7]: Tmax in Sprague-Dawley rat at 10 mg/kg, po. It is filed as ADME, organism-based. The conditions noted are these: in vivo. The method, boiled down: as §3
The subject of series [8] is EOL1. Nature of the series: Antiproliferative activity against human EOL-1 cells after 72 hrs by CellTiter-Glo or CCK-8 assay. It is filed as functional. The conditions noted are these: EOL1, 72 h. The method, boiled down:
(§4)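 Cells in RPMI 1640 with 10% FBS at 37 °C, 5% CO2, seeded at 1–3 × 10^4 cells/mL with serial compound dilutions for 72 h. Viability read by CellTiter-Glo luminescence or CCK-8 absorbance (450/655 nm), normalized to DMSO control.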
A general note: Cellular ATP, detected with luciferase, serves as a proxy for viable cell number.

Series [9] deals with T1, Platelet-derived growth factor receptor alpha. The conditions noted are these: NCI-H1703, 1 uM. This is another data set of the same source.
Series [10] concerns EOL1. Nature of the series: Antitumor activity against human EOL-1 cells xenografted in nu/nu mouse assessed as tumor growth inhibition at 25 mg/kg/day, ip. Format: functional. The conditions noted are these: read-out: TGI. The method, boiled down: as §2
Series [11] relates to NCI-H1703. Nature of the series: Antiproliferative activity against human NCI-H1703 cells after 72 hrs by CellTiter-Glo or CCK-8 assay. Format: functional. The conditions noted are these: NCI-H1703, 72 h. The method, boiled down:
as §4

In series [12] the target is T1, Platelet-derived growth factor receptor alpha. The settings on record: NCI-H1703, 1 uM. This is another data set of the same source.
Series [13] has as its system NCI-H1703. Nature of the series: Antiproliferative activity against human NCI-H1703 cells after 72 hrs in presence of PDGF-AA by CellTiter-Glo or CCK-8 assay. It is filed as functional. The settings on record: NCI-H1703, 72 h. The method, boiled down: as §4
Series [14] can be described thus: AUC (0 to infinity) in Sprague-Dawley rat at 10 mg/kg, po. Format: ADME, organism-based. Also noted: dose 10 mg/kg, route oral, time infinity. The settings on record: in vivo. The gist of the method:
as §1

The nature of series [15]: Cmax in Sprague-Dawley rat at 1 mg/kg, iv. Also noted: dose 1 mg/kg, route intravenous. The conditions noted are these: in vivo. Format: ADME, organism-based. The gist of the method: as §3
A short description of series [16]: Cytotoxicity against mouse BA/F3 cells after 72 hrs by CellTiter-Glo or CCK-8 assay. Format: cell-based, BaF3. The gist of the method: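 Parental BaF3 or IL-3-independent TEL-kinase BaF3 lines, made by retroviral infection and puromycin selection, grown in RPMI 1640 with 10% FBS. Cells seeded at 1–3 × 10^4 cells/mL with serial compound concentrations for 72 h. Viability read by CellTiter-Glo luminescence or CCK-8 absorbance at 450/655 nm and normalised to DMSO. GI50 obtained by triplicate testing with linear regression. Selectivity is the ratio of the two GI50 values.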

The target in series [17] is T1, Platelet-derived growth factor receptor alpha. The settings on record: 1 uM. This is another data set of the same source.
Series [18] has as its system EOL1. Nature of the series: Antitumor activity against human EOL-1 cells xenografted in nu/nu mouse assessed as tumor growth inhibition at 50 mg/kg/day, ip. It is filed as functional. The settings on record: read-out: TGI. The method, boiled down: as §2
For orientation: In xenograft studies the graft and the host belong to different species.

Series [19] is described as follows: AUC (0 to t) in Sprague-Dawley rat at 1 mg/kg, iv. It is filed as ADME, organism-based. The settings on record: in vivo. The gist of the method:
as §1

A short description of series [20]: AUC (0 to t) in Sprague-Dawley rat at 10 mg/kg, po. The conditions noted are these: in vivo. Format: ADME, organism-based. The gist of the method: as §1
Series [21] can be described thus: Oral bioavailability in Sprague-Dawley rat at 10 mg/kg. Format: ADME, organism-based. The settings on record: in vivo. The method, boiled down:
as §3

Series [22] can be described thus: Cmax in Sprague-Dawley rat at 10 mg/kg, po. Format: ADME, organism-based. Also noted: dose 10 mg/kg, route oral. The conditions noted are these: in vivo. The gist of the method: as §3

T1 sequence (P16234 whole entry): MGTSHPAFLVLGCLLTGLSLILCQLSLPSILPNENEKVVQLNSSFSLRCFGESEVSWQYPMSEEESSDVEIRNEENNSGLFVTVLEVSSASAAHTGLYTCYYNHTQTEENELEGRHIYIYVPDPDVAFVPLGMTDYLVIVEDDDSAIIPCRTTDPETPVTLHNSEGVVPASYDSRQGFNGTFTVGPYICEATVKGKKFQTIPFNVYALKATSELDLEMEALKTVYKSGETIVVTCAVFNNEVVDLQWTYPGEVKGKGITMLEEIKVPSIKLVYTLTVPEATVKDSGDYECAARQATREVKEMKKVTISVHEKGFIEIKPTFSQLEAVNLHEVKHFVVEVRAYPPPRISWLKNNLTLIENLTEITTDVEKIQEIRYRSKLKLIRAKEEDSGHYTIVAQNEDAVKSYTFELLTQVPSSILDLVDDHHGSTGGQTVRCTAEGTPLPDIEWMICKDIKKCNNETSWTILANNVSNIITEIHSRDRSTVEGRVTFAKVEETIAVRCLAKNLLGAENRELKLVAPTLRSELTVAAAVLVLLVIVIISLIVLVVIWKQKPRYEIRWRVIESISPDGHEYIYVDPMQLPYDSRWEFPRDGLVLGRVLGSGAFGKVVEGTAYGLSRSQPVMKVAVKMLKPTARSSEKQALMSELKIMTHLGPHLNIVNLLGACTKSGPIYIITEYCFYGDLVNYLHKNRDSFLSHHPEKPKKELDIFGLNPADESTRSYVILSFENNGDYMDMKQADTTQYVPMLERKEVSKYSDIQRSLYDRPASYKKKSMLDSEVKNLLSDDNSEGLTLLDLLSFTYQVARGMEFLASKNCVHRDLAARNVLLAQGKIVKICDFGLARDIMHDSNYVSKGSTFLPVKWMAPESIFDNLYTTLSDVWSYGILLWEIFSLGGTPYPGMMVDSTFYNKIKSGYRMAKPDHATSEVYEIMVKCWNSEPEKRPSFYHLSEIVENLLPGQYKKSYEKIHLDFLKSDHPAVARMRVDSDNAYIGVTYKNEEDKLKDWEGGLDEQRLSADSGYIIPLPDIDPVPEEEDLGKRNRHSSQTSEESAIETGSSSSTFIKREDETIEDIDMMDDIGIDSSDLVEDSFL

A word on the AUC(0-inf): it is the area under the concentration-time curve extrapolated to infinity. Lower therefore signals low exposure. One may read the Tmax as the time at which the peak concentration occurs. The GI50 is the concentration at which growth is held to half of that of the control. For orientation: Cmax means the peak of the concentration-time curve. In general, AUC(0-t) refers to exposure summed from dosing to a finite time, without extrapolation to infinity. For orientation: bioavailability means dose-corrected exposure relative to a reference, in per cent. Low values mean little systemic uptake, high ones much systemic uptake. Take `Cc1ccc(NC(=O)c2ccc(CN3CCN(C)CC3)cc2)cc1Nc1nccc(-c2cccnc2)n1` [IMATINIB]: the inhibition result in series [1], in [2], in series [9], in [12] and in [17] was “Active” throughout. Moreover, the AUC(0-inf) worked out at 869 ng·h/mL in series [3] and 6650 ng·h/mL in series [14]. Moreover, the inhibition in vivo at 100 mg/kg/day in the series with EOL1 [4] turned out to be 100%. In addition, the inhibition entry in series [5] is “inactive”. Besides, the Tmax in series [6] came to 1.02 min; in series [7] it was 6.67 h. Moreover, in the series with Mus musculus, the Activity result is listed as “Toxic”. Moreover, the GI50 with EOL1 [8] was under 0.001 µM; in the series with NCI-H1703 [11], 2.1 µM; in the series on NCI-H1703 [13], 0.23 µM. Moreover, the inhibition in vivo at 25 mg/kg/day in the series with EOL1 [10] stood at 99.9%. Moreover, the values for the Cmax in series [15] and in [22] were 547 ng/mL and 531 ng/mL, respectively. Moreover, in series [16], the GI50 at 72 h was over 10 µM. Further, the inhibition in vivo at 50 mg/kg/day with EOL1 [18] worked out at 100%. Moreover, the AUC(0-t) worked out at 856 ng·h/mL in series [19] and 6460 ng·h/mL in series [20]. This molecule displayed a bioavailability in series [21] of 76.5%.
